Measurements gathered from unrelated publications.
Lines come from different studies, so protocols differ.

COc1cc(C(=O)N2CC[C@@H](O)[C@@H](N)C2)cc2nc(-c3cc4ccccc4n3CC3CC3)n(C)c12
chromatographic logD (HPLC; pH 7.4): 3.7

Cc1c(C(=O)NN2CCCCC2)nc(-c2ccc(Cl)cc2Cl)n1-c1ccc(OCCCF)cc1
logD (shake flask; aqueous buffer; pH 7.4): 5.3

O=c1c(O)c(NCc2ccccc2)c1=O
logD (shake flask; aqueous buffer; 1 h, pH 7.4): -1.4

O=C(O)CN1CCC(Oc2ccc([C@H]3CC[C@]4(CC3)OOC3(O4)C4CC5CC(C4)CC3C5)cc2)CC1 (stereo partly drawn)
chromatographic logD (HPLC; pH 7.4): 3 to 3.3

CC(C)C[C@@H]1NC(=O)[C@@H]2CSSC[C@@H](C(=O)NCC(N)=O)NC(=O)[C@H](Cc3ccccc3)NC(=O)CNC(=O)[C@H](CC(N)=O)NC(=O)[C@@H]3CCCN3C(=O)CNC(=O)[C@@H]3CSSC[C@H](NC(=O)[C@H](CO)NC(=O)[C@H]([C@@H](C)O)NC(=O)[C@@H]4CCCN4C(=O)[C@H](C)NC(=O)[C@H](Cc4c[nH]c5ccccc45)NC(=O)[C@H](CC(=O)O)NC(=O)CNC(=O)[C@H](CCCNC(=N)N)NC(=O)CNC(=O)[C@H](CCC(N)=O)NC(=O)[C@@H]4CCCN4C(=O)[C@@H](NC(=O)CNC(=O)c4ccc(F)cc4)CSSC[C@H](NC(=O)CNC(=O)[C@H](C)NC1=O)C(=O)N[C@@H](C(C)C)C(=O)N3)C(=O)N[C@@H](CO)C(=O)N[C@@H](CCC(N)=O)C(=O)N[C@@H](CC(=O)O)C(=O)N[C@@H](CO)C(=O)N[C@@H](CC(=O)O)C(=O)N2
logD (shake flask; PBS; pH 7.4): -1.68

Clc1ccc(COc2cc(OC[C@@H]3CCCN3)cnc2Cl)cn1
logD (shake flask; aqueous buffer; pH 7.4): 1.9

C=CC1=C(C)C2=Cc3c(C=C)c(C)c4[n]3[Fe]([Cl])[n]3c(c(C)c(CCC(=O)O)c3=CC3=NC(=C4)C(C)=C3CCC(=O)O)=CC1=N2
logD (shake flask; aqueous buffer; pH 9): 0.463

CN1CCC[C@H]1COc1cnc(Cl)c(OCc2ccc(Cl)nc2)c1
logD (shake flask; aqueous buffer; pH 7.4): 2.2

Cc1c(C(=O)NN2CCCCC2)nc(-c2ccc(Cl)cc2Cl)n1-c1ccc(OCCCC(F)(F)F)cc1
logD (shake flask; aqueous buffer; pH 7.4): > 5.5
